SUMO1 PPI mod: alters human SUMO1 binding to SIM partners; P63165; SUMO1 binding to a labelled peptide, TR-FRET, 1 h; inhibition, % at 20 µM; 0.33% of 360,000 active; in the data active = inhibition above about 37%
NS3 helicase inh: HCV NS3 helicase inhibition; NS3 helicase DNA unwinding, Cy5 molecular beacon fluorescence; inhibition, % at 10.9 µM; 0.56% of 290,000 active; AID 1800;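 active = inhibition above the mean of all tested compounds plus 3 SD, set per campaign, cut at about 35% in these data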;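 note: 0% = DMSO wells and 100% = thioflavine S control wells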
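Assay system – hepatitis C virus NS3 helicase domain fragment enzyme · Buffer or medium – MOPS pH 6.5, MgCl2, DTT, Tween20, BSA · Reagent – Cy5/quencher beacon DNA duplex and ATP to start · Compound – single 10.9 µM dose · Timing – 1 h at 25 °C · Technique – Cy5 beacon fluorescence read at start and 1 h · Measure – % inhibition of unwinding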
MBD2 inh: MBD2-methylated oligo binding inhibition; inhibition, % at 4.4 µM; TR-FRET, MBD2 binding to methylated oligonucleotide; Q9UBB5; 0.31% of 370,000 active; AID 686964; in the data active = inhibition above about 13%
Pemphigus Ab inh: human desmoglein-3 autoantibody binding inhibition. DSG3-coupled beads, scFv-anti-DSG3-GFP binding, flow cytometry; stronger effect = lower value. AID 588358. 0.48% of 310,000 active. binding (percent of control), % at 10 µM. P32926;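 active = binding more than 3 SD below its plate's average and above zero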;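 note: hits lower antibody fragment binding to DSG3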
DNMT1 inh: blocks human DNA methyltransferase DNMT1 | DNMT1 molecular beacon, Hinp1I cleavage, fluorescence | inhibition (reported as % activation of signal), % at 10 µM | 0.83% of 360,000 active | AID 588458; in the data active = inhibition above about 50%
Target sequence (P26358 504-1616 limits assumed): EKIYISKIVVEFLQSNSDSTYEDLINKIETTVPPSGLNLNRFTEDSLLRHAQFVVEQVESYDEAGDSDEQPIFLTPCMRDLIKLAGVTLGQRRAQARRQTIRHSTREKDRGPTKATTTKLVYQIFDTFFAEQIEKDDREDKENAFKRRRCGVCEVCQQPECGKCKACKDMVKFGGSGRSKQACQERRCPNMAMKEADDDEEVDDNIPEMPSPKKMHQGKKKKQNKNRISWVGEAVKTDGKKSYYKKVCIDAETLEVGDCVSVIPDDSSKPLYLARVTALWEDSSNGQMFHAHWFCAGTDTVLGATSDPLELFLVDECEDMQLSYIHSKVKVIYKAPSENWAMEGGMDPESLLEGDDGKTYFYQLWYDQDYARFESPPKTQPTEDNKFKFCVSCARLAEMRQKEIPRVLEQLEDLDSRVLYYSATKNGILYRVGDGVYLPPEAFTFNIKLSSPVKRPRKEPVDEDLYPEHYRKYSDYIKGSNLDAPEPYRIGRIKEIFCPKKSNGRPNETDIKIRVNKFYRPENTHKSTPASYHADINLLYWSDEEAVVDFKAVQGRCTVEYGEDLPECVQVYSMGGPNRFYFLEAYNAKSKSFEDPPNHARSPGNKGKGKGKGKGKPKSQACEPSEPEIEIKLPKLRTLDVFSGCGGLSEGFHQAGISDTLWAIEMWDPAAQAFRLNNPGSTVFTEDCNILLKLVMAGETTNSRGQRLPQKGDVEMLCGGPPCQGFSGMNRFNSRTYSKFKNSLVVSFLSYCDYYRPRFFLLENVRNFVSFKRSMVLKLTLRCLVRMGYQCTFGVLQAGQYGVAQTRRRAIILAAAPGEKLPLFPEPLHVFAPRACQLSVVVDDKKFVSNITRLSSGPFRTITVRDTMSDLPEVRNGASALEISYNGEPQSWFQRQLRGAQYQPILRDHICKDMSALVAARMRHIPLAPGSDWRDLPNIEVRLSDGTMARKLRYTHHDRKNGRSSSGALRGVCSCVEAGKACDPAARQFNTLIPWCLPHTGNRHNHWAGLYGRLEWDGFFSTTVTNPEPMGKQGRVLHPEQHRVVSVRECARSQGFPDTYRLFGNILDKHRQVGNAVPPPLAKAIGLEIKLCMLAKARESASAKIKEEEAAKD
UHRF1 binding: UHRF1 methyl-DNA binding inhibition; Q96T88; UHRF1 binding to methylated oligo, TR-FRET; inhibition, % at 4.4 µM; 0.75% of 370,000 active; in the data active = inhibition above about 21%;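 note: UHRF1 SRA domain binding a hemimethylated CpG hairpin DNA probe; 0% = median of test compound wells and 100% = reference inhibitor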
An asterisk follows results filed as active. Only some compounds are listed: those with a hit (about 2.5% of all), similar ones and a draw of the others.

Screening C=CCn1c(SCC(=O)Nc2cc(C)nn2-c2ccccc2)nnc1C1CCCCC1 returned SUMO1 PPI mod 1, NS3 helicase inh -2, MBD2 inh -2, Pemphigus Ab inh 114, DNMT1 inh 2 and UHRF1 binding -1.
Screening COc1ccc(S(=O)(=O)NCC2CCC(C(=O)NCc3cccnc3)CC2)cc1 (stereo not given) returned SUMO1 PPI mod 0, NS3 helicase inh 7, MBD2 inh -2, DNMT1 inh 0 and UHRF1 binding 2.
Screening O=C(O)C1C2C=CC(O2)C1C(=O)NCCC1=CCCCC1 (stereo not given) returned SUMO1 PPI mod 4, NS3 helicase inh 4, Pemphigus Ab inh 114 and DNMT1 inh 53*.
Screening COc1ccc(OCC(O)CNC2CCCC2)cc1 (stereo not given) returned SUMO1 PPI mod 0, NS3 helicase inh 6, MBD2 inh 1, Pemphigus Ab inh 114, DNMT1 inh 1 and UHRF1 binding -2.
For CCCCN1C(=O)C2NN=C(C(=O)OCC)C2C1=O (stereo not given) the results were SUMO1 PPI mod 0, NS3 helicase inh 2, MBD2 inh -6, DNMT1 inh -2 and UHRF1 binding 4.
`C/C(=N\NC(=O)c1ccc(OC2OCCOC2Oc2ccc(C(=O)N/N=C(\C)c3ccncc3)cc2)cc1)c1ccncc1` (stereo not given) gave SUMO1 PPI mod 78*, NS3 helicase inh -8, MBD2 inh 0, Pemphigus Ab inh 83, DNMT1 inh 34 and UHRF1 binding 3.
For CCn1c2ccccc2c2cc(CN3CCN(S(=O)(=O)CC)CC3)ccc21 the results were NS3 helicase inh -7, MBD2 inh 4 and UHRF1 binding -2.
For C[C@H](CO)N1C[C@H](C)[C@@H](CN(C)C(=O)Nc2ccccc2)Oc2ncc(C#CC3CCCCC3)cc2C1=O the results were SUMO1 PPI mod 8, MBD2 inh 5, Pemphigus Ab inh 106, DNMT1 inh 14 and UHRF1 binding 22*.
For COc1cc(-c2noc(C)c2/C=C/c2ccc(C(=O)O)cc2)cc(OC)c1OC the results were SUMO1 PPI mod -3, NS3 helicase inh 23, MBD2 inh 0, Pemphigus Ab inh 104, DNMT1 inh 61* and UHRF1 binding 14.
Screening COc1ccc(C2=NN(C(=O)COC(=O)c3ccc(S(C)(=O)=O)c([N+](=O)[O-])c3)C(c3ccco3)C2)cc1 (stereo not given) returned SUMO1 PPI mod 4, MBD2 inh -4, Pemphigus Ab inh 81, DNMT1 inh 18 and UHRF1 binding 2.
`N#Cc1c(N2CCOCC2)nc(N)c2c(N)nc3c(c12)CC(CCl)O3` (stereo not given) gave SUMO1 PPI mod -1, NS3 helicase inh -4, MBD2 inh -6, Pemphigus Ab inh 103, DNMT1 inh -4 and UHRF1 binding -1.
O=C1Nc2ccccc2/C1=N\N=C\C1=C(N2CCOCC2)C(=C\c2ccccc2)/CC1 was read as SUMO1 PPI mod -25, NS3 helicase inh 1, MBD2 inh -8, Pemphigus Ab inh 80*, DNMT1 inh -5 and UHRF1 binding -6.
CCCN1C(=S)c2ccccc2C1c1ccccc1 (stereo not given) was read as SUMO1 PPI mod 1, NS3 helicase inh -4, MBD2 inh -3, Pemphigus Ab inh 101, DNMT1 inh -2 and UHRF1 binding -1.
`O=C(Nc1cccc(S(=O)(=O)NC2=NCCCCC2)c1)c1cc(-c2ccco2)nc2ccccc12` gave SUMO1 PPI mod 12, NS3 helicase inh 10, MBD2 inh 12, Pemphigus Ab inh 76, DNMT1 inh 97* and UHRF1 binding 11.
O=C1c2ccccc2-c2onc3ccc(Oc4ccccc4)c1c23 was read as SUMO1 PPI mod -19, NS3 helicase inh 2, MBD2 inh -2, Pemphigus Ab inh 86, DNMT1 inh 5 and UHRF1 binding 0.
O=C(Nc1ccc2nn(-c3ccccc3)nc2c1)c1ccc2c(c1)OCCO2 was read as SUMO1 PPI mod -4, NS3 helicase inh -12, MBD2 inh 1, Pemphigus Ab inh 104, DNMT1 inh 10 and UHRF1 binding 6.
For CCN(CC)CCNc1ccc(C)c2sc3ccc(O)cc3c(=O)c12 the results were SUMO1 PPI mod -26, MBD2 inh 4, Pemphigus Ab inh 98, DNMT1 inh 54* and UHRF1 binding 1.
CC(=O)[C@@]1(O)Cc2c(O)c3c(c(O)c2[C@H](O[C@H]2C[C@H](N)[C@H](O)[C@H](C)O2)C1)C(=O)c1ccccc1C3=O was read as SUMO1 PPI mod -94, MBD2 inh 106*, DNMT1 inh -115 and UHRF1 binding 95*.
CN(C)c1ccc(C(=O)NC2(N3CCC3=O)CCCC2)cc1 was read as SUMO1 PPI mod 6, NS3 helicase inh 7, MBD2 inh 4, Pemphigus Ab inh 96, DNMT1 inh 1 and UHRF1 binding 31*.
For Cc1ccc(-c2csc(N(CCCN(C)C)C(=O)c3ccco3)n2)cc1 the results were SUMO1 PPI mod -9, NS3 helicase inh -69, MBD2 inh -1, Pemphigus Ab inh 96, DNMT1 inh -4 and UHRF1 binding -4.
O=c1[nH]cnc2c1N=C(c1cccc([N+](=O)[O-])c1)CC(c1ccccc1)N2 (stereo not given) was read as SUMO1 PPI mod -20, NS3 helicase inh -17, MBD2 inh -7, Pemphigus Ab inh 105, DNMT1 inh 8 and UHRF1 binding -4.
Screening CS(=O)(=O)c1cnc(-c2ccccc2)nc1Sc1ccc(F)cc1 returned SUMO1 PPI mod -7, NS3 helicase inh 7, MBD2 inh 2, Pemphigus Ab inh 64*, DNMT1 inh 3 and UHRF1 binding -4.
Screening CC(=O)c1cc(CC(=O)N2CCc3c([nH]c4ccccc34)C2c2ccccn2)cs1 (stereo not given) returned SUMO1 PPI mod 8, NS3 helicase inh -3, MBD2 inh -2, Pemphigus Ab inh 102, DNMT1 inh 0 and UHRF1 binding -2.
For Cc1nc(NC(=S)NC(=O)c2cccs2)sc1C(=O)N(C)C the results were SUMO1 PPI mod -1, NS3 helicase inh 0, MBD2 inh 5, Pemphigus Ab inh 107, DNMT1 inh 0 and UHRF1 binding 0.
Screening CS(=O)(=O)c1ccc(Cl)c(NC(=O)CN2CCN(C(=O)c3cccs3)CC2)c1 returned SUMO1 PPI mod 1, MBD2 inh 7, Pemphigus Ab inh 92, DNMT1 inh -1 and UHRF1 binding 23*.
Screening Cc1ccc2nc(-c3ccc(Cl)cc3)c(CC3CCCCC3)n2c1 returned SUMO1 PPI mod 8, MBD2 inh 9, DNMT1 inh 5 and UHRF1 binding 21*.
For O=C1C(=Cc2cn(-c3ccccc3)nc2-c2ccc(OCc3ccc(Cl)cc3)cc2)SC(=S)N1CCS(=O)(=O)O the results were SUMO1 PPI mod 110*, MBD2 inh -1, DNMT1 inh -181 and UHRF1 binding -2.
C=CCn1cccc(C(=O)Nc2cc(OC)ccc2OC)c1=O was read as SUMO1 PPI mod 0, NS3 helicase inh -3, MBD2 inh -3, Pemphigus Ab inh 98, DNMT1 inh -1 and UHRF1 binding 29*.

Screening data from PubChem.
